How the values were obtained:
Type in all cases: functional
L1210 [1] = experiment: Inhibitor activity against L1210/vmdr (transfected with a plasmid containing mdr1) cell line with varying concentration of the drug for 72 hrs; settings: Mus musculus, L1210, 72 h
Outline: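 L1210 leukemia transfected with human mdr1 (pHaMDR1/A), grown in RPMI 1640 with 10% FBS plus 0.06 µg/mL colchicine; colchicine removed one week before assay. Exposed 72 h to a range of drug concentrations (ethanol stocks). Sulforhodamine B staining after in situ fixation. GI50 is the concentration giving 50% growth inhibition, from six wells over two plates.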

L1210 [2] = experiment: Inhibitor activity against L1210 (murine leukemia )cell line with varying concentration of the drug for 72 hrs; settings: Mus musculus, L1210, 72 h
Outline: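 Murine L1210 leukemia cells grown in RPMI 1640 with 10% FBS. Exposed 72 h to a range of drug concentrations; drug stocks in ethanol. Growth read by in situ fixation and sulforhodamine B staining. GI50 is the concentration giving 50% growth inhibition. Each value comes from six wells over two plates; reported as mean ± SD.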

MCF7 [3] = experiment: Inhibitor activity against MCF-7/Adr (Human colon carcinoma)cell line with varying concentration of the drug for 72 hrs; settings: MCF7, 72 h, in the assay text read “Human breast carcinoma” for “Human colon carcinoma”
Outline: (§1)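 Cells exposed 72 h to a range of drug concentrations; drug stocks prepared in ethanol. Growth read by in situ fixation and sulforhodamine B protein staining. GI50 is the concentration giving 50% growth inhibition. Each experiment's value comes from three wells on each of two separate plates (six wells); reported as mean ± SD over n experiments.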

A549 = experiment: Inhibitor activity against A549 (Human lung carcinoma)cell line with varying concentration of the drug for 72 hrs; settings: A549, 72 h; outline: as §1
HT-29 = experiment: Inhibitor activity against HT-29 (Human colon carcinoma)cell line with varying concentration of the drug for 72 hrs; settings: HT-29, 72 h; outline: as §1
MCF7 [4] = experiment: Inhibitor activity against MCF-7(Human breast carcinoma)cell line with varying concentration of the drug for 72 hrs; settings: MCF7, 72 h; outline: as §1
P388 [5] = experiment: Inhibitor activity against P388/Adr (murine leukemia )cell line with varying concentration of the drug for 72 hrs; settings: Mus musculus, P388, 72 h; outline: as §1
[6] = system: Lewis lung carcinoma cell line; experiment: Inhibitor activity against Lewis lung (murine lung carcinoma)cell line with varying concentration of the drug for 72 hrs; settings: Mus musculus; outline: as §1
P388 [7] = experiment: Inhibitor activity against P388 (murine leukemia )cell line with varying concentration of the drug for 72 hrs; settings: Mus musculus, P388, 72 h; outline: as §1

Row | GI50 (L1210 [1]) | GI50 (L1210 [2]) | GI50 (MCF7 [3]) | GI50 (A549) | GI50 (HT-29) | GI50 (MCF7 [4]) | GI50 (P388 [5]) | GI50 [6] | GI50 (P388 [7]) | Compound
1 | 16.5 µM | 15.5 µM | 18.6 µM | 15.6 µM | 20 µM | 18.2 µM |  |  |  | CCCCCCCCCCCCCCCCOC[C@H](CO[C@H]1O[C@@H](CO)[C@@H](O)[C@H](O)[C@H]1OC)OC
2 | 26.9 µM | 18.8 µM | 24.4 µM | 19.7 µM | 29.6 µM | 24.4 µM |  |  |  | CCCCCCCCCCCCCCCCOC[C@H](CO[C@@H]1C[C@@H](O)[C@H](O)[C@H](CO)O1)OC
3 |  |  | 21.8 µM | 18.3 µM |  | 23.1 µM | 29.3 µM | 26 µM | 18.1 µM | CCCCCCCCCCCCCCCCOC[C@H](CO[C@@H]1O[C@@H](CO)[C@@H](O)[C@H](O)[C@@H]1OC)OC
4 | 7.09 µM | 7.02 µM | 12.8 µM | 9.9 µM | 7.59 µM | 6.93 µM | 10.2 µM | 11.1 µM | 12.7 µM | CCCCCCCCCCCCCCCCOC[C@H](CO[C@H]1C[C@@H](O)[C@H](O)[C@H](CO)O1)OC
5 | 18.9 µM | 16.2 µM | 23.3 µM | 18.1 µM | 23.2 µM | 21.7 µM |  |  |  | CCCCCCCCCCCCCCCCOC[C@H](CO[C@@H]1O[C@@H](CO)[C@@H](O)[C@H](O)[C@@H]1O)OC
6 | 11 µM | 3.32 µM | 30.4 µM | 5.05 µM | 2.2 µM | 9.66 µM | 6.39 µM | 30.2 µM | 4.33 µM | CCCCCCCCCCCCCCCCCCOC[C@H](COP(=O)([O-])OCC[N+](C)(C)C)OC [(R)-EDELFOSINE]

Reference: ChEMBL document CHEMBL1129274, “Synthesis and growth inhibitory properties of glycosides of 1-O-hexadecyl-2-O-methyl-sn-glycerol, analogs of the antitumor ether lipid ET-18-OCH3 (edelfosine)” (1996)
